Data set [1] concerns A549. The experiment in a line: cells. Format: functional, cell-based. The note with it: Homo sapiens, A549, 72 h.
The nature of data set [2]: cells. The note with it: Homo sapiens, HCC827, 72 h. It is filed as functional, cell-based.
Data set [3] can be described thus: cells. Format: ADME, cell-based. To be noted: Homo sapiens, 16HBE14o-, 72 h.
Data set [4] concerns the target Epidermal growth factor receptor (Homo sapiens, UniProt P00533, L858R/T790M). Format: protein assay.
Data set [5] deals with NCI-H1975. Nature of the data set: Antiproliferative activity against human NCI-H1975 cells harboring EGFR L858R/T790M mutant after 72 hrs by MTT assay. It is filed as functional, cell-based. The note with it: NCI-H1975, 72 h. On the technique in general: Tetrazolium assays rely on reduction of a dye to a coloured formazan, in cell work by metabolically active cells.
For data set [6], the system named is A-431. Nature of the data set: cells. Format: functional, cell-based. The note with it: Homo sapiens, A-431, 72 h.
In data set [7] the target is Epidermal growth factor receptor (Homo sapiens, UniProt P00533, L858R). It is filed as protein assay.
Sequence of Epidermal growth factor receptor (Homo sapiens, UniProt P00533, L858R) (P00533 25-1210 L858R limits assumed): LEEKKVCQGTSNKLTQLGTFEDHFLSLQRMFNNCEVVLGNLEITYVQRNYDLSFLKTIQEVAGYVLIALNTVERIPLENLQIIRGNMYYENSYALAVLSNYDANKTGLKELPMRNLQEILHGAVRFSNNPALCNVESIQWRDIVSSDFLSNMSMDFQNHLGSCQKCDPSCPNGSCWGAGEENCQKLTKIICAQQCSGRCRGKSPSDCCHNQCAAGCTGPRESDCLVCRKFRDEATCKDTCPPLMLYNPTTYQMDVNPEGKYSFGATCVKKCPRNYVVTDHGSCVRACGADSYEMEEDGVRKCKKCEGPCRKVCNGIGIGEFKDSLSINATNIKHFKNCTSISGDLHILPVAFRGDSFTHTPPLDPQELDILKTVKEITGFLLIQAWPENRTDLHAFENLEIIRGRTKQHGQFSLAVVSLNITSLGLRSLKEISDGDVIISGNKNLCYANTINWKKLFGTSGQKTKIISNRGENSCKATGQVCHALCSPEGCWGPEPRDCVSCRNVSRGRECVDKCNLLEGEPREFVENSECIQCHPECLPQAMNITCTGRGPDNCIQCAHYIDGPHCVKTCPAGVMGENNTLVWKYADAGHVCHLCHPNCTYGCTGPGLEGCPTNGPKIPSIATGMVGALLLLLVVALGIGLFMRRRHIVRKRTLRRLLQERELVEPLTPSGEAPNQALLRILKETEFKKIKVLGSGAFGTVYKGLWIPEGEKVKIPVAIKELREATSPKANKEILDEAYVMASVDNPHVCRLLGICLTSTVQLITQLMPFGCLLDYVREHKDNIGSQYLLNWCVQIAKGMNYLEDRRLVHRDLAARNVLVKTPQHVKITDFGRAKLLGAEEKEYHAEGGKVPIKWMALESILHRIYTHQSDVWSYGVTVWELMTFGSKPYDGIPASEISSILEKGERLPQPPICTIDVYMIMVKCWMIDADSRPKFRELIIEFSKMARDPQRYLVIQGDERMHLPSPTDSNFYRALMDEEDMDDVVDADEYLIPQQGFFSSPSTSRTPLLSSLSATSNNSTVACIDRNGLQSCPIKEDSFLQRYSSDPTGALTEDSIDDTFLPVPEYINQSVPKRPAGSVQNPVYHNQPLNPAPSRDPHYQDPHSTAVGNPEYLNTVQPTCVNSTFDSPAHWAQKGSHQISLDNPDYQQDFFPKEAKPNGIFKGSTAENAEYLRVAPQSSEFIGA
Data set [8] is described as follows: cells. Format: functional, cell-based. To be noted: Homo sapiens, BEAS-2B, 72 h.
For data set [9], the target named is Epidermal growth factor receptor (Homo sapiens, UniProt P00533).
Sequence of Epidermal growth factor receptor (Homo sapiens, UniProt P00533) (P00533 whole entry): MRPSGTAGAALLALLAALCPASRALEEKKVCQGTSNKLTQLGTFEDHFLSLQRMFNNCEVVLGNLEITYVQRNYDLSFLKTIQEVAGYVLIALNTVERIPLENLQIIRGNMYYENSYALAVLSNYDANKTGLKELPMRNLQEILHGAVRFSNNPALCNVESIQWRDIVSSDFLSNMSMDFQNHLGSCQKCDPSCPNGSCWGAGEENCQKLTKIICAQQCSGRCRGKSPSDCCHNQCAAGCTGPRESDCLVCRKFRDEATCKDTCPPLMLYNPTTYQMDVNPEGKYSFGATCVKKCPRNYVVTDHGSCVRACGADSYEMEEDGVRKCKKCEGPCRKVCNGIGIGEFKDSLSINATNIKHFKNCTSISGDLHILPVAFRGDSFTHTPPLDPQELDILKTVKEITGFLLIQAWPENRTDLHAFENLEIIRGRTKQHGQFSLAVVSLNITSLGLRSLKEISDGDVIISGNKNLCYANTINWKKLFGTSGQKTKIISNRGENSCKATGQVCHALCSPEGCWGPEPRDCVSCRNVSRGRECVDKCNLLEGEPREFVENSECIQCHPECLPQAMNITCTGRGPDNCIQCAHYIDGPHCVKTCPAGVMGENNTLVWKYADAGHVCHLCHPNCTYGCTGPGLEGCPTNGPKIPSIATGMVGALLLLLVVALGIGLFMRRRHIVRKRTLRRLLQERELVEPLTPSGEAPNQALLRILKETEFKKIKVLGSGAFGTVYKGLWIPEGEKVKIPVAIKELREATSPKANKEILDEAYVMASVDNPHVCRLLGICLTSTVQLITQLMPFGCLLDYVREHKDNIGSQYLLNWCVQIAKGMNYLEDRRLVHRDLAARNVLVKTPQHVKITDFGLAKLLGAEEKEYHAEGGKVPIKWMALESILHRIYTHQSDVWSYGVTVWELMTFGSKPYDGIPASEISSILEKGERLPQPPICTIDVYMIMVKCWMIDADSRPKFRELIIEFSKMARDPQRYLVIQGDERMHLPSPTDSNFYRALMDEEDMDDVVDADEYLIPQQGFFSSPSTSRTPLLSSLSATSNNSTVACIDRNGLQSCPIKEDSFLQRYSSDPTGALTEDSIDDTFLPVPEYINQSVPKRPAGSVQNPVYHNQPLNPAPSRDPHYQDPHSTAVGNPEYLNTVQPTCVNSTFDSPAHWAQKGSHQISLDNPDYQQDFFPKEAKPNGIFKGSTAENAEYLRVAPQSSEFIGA
The subject of data set [10] is NCI-H1975. Nature of the data set: Induction of NO production in human NCI-H1975 cells harboring EGFR L858R/T790M mutant at 100 uM incubated for 150 mins. Format: functional, cell-based. In a few lines: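 H1975 or 16HBE cells (1 × 10⁶/well) exposed to 100 µM compound for 150 min, then harvested and lysed. Lysates mixed with Griess reagent for 10 min and absorbance read at 540 nm. Nitrite quantified against a […] standard curve, with diluent-treated cells as background.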

Data set [11] concerns HCC827. Nature of the data set: Antiproliferative activity against gefitinib-sensitive human HCC827 cells bearing EGFR del E746_A750 mutant at 5 uM after 72 hrs by MTT assay in presence of 1 to 20 uM haemoglobin NO scavenger. It is filed as functional, cell-based. To be noted: in the assay text read “24 hrs” for “72 hrs”. In a few lines: (§1)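 Cells pretreated 1 h with hemoglobin (0, 1, 5, 10 or 20 µM) as NO scavenger, then exposed to 5 µM test compound for 24 h; growth read by MTT assay.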

The subject of data set [12] is Epidermal growth factor receptor (Homo sapiens), P00533 [L858R,T790M]. The experiment in a line: Inhibition of EGFR phosphorylation in human H1975 cells harboring EGFR L858R/T790M mutant by Western blotting analysis. It is filed as cell-based. Summed up: (§2)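 Lysates (50 µg/lane) separated on 7.5% SDS-PAGE and blotted to nitrocellulose. Probed for total and phospho-EGFR (Tyr1068), Akt (Ser473) and ERK (Thr202/Tyr204) plus β-actin; HRP secondaries with ECL detection.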
In general terms: Immunoblotting shows a protein as a band on a membrane.

Data set [13] has the same test system. The experiment in a line: Inhibition of EGFR phosphorylation in human H1975 cells harboring EGFR L858R/T790M mutant at 0.1 uM by Western blotting analysis. Format: cell-based. In a few lines:
as §2

For data set [14], the system named is NCI-H1975. Nature of the data set: Antiproliferative activity against human NCI-H1975 cells harboring EGFR L858R/T790M mutant at 5 uM after 72 hrs by MTT assay in presence of 1 to 20 uM haemoglobin NO scavenger. Format: functional, cell-based. To be noted: in the assay text read “24 hrs” for “72 hrs”. In a few lines:
as §1

In data set [15] the target is RAC-alpha serine/threonine-protein kinase (Homo sapiens) (UniProt P31749). Nature of the data set: Inhibition of Akt phosphorylation in human H1975 cells harboring EGFR L858R/T790M mutant at 1 uM by Western blotting analysis. Format: cell-based. Summed up: as §2
Data set [16] has as its system Epidermal growth factor receptor (Homo sapiens), P00533 [L858R,T790M]. To be noted: H1975, at 1 µM.
Data set [17] relates to H1975. To be noted: Homo sapiens, at 1 µM.
The nature of data set [18]: L-cysteine reactivity assessed as compound remaining at 50 uM after 1 hr at pH 7.4 by LC-UV analysis. It is filed as physicochemical. To be noted: read-out: Activity. In a few lines: (§3)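 Freshly prepared thiol (DTT, reduced GSH or L-cysteine; 2 mM) added to PBS pH 7.4 containing test compound, incubated 1 h at 37 °C. Remaining parent measured by HPLC-UV (C18, 281 nm); mean ± SD, n = 3.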

The nature of data set [19]: GSH reactivity assessed as compound remaining at 50 uM after 1 hr at pH 7.4 by LC-UV analysis. It is filed as physicochemical. The note with it: read-out: Activity. Summed up:
as §3

Data set [20] is described as follows: DTT reactivity assessed as compound remaining at 50 uM after 1 hr at pH 7.4 by LC-UV analysis. Format: physicochemical. The note with it: read-out: Activity. In a few lines:
as §3

Data set [21] deals with Plasma. Nature of the data set: (§4) Stability of the compound in rat plasma assessed as compound remaining at 50 uM at pH 7.4 after 24 hrs by LC-UV analysis. It is filed as ADME, cell-free. To be noted: pH 7.4, 24 h, 50 µM, BLD = below limit of detection. Summed up:
(§5)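 Rat plasma diluted to 50% (v/v) with 0.1 M PBS pH 7.4 and spiked with compound from a DMSO stock, then incubated 24 h at 37 °C. Two volumes acetonitrile added, centrifuged (4 °C, 14,000 g, 15 min), supernatant run on RP-HPLC with UV at 281 nm; percent remaining, n = 3.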

Data set [22] in a line: Chemical stability of the compound in buffer solution assessed as compound remaining at 50 uM at pH 7.4 after 24 hrs by LC-UV analysis. It is filed as physicochemical. To be noted: read-out: Stability. In a few lines: (§6)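 1 mM DMSO stocks diluted to 50 µM final (5% v/v DMSO) in prewarmed 0.01 M PBS pH 7.4 or 0.01 M borate buffer pH 9.0. Incubated at 37 °C for 24 h, mixed with equal volume acetonitrile, analysed by C18 RP-HPLC with UV detection at 281 nm; percent remaining, mean ± SD, n = 3.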

Data set [23] in a line: Chemical stability of the compound in buffer solution assessed as compound remaining at 50 uM at pH 9 after 24 hrs by LC-UV analysis. Format: physicochemical. In a few lines:
as §6

Data set [24] is described as follows: as §4. It is filed as ADME, cell-free. To be noted: pH 7.4, read-out: Stability. Summed up: as §5

Molecules are shown by their SMILES. pIC50: −log10 of the molar value. Active and inactive are the calls of the source. No cut-off for these calls is given here.

For orientation: pIC50 means −log10 of the IC50, conventionally taken in molar units. Read a low pIC50 as a large IC50.

Sequence of Epidermal growth factor receptor (Homo sapiens, UniProt P00533, L858R/T790M) (P00533 25-1210 T790M/L858R limits assumed): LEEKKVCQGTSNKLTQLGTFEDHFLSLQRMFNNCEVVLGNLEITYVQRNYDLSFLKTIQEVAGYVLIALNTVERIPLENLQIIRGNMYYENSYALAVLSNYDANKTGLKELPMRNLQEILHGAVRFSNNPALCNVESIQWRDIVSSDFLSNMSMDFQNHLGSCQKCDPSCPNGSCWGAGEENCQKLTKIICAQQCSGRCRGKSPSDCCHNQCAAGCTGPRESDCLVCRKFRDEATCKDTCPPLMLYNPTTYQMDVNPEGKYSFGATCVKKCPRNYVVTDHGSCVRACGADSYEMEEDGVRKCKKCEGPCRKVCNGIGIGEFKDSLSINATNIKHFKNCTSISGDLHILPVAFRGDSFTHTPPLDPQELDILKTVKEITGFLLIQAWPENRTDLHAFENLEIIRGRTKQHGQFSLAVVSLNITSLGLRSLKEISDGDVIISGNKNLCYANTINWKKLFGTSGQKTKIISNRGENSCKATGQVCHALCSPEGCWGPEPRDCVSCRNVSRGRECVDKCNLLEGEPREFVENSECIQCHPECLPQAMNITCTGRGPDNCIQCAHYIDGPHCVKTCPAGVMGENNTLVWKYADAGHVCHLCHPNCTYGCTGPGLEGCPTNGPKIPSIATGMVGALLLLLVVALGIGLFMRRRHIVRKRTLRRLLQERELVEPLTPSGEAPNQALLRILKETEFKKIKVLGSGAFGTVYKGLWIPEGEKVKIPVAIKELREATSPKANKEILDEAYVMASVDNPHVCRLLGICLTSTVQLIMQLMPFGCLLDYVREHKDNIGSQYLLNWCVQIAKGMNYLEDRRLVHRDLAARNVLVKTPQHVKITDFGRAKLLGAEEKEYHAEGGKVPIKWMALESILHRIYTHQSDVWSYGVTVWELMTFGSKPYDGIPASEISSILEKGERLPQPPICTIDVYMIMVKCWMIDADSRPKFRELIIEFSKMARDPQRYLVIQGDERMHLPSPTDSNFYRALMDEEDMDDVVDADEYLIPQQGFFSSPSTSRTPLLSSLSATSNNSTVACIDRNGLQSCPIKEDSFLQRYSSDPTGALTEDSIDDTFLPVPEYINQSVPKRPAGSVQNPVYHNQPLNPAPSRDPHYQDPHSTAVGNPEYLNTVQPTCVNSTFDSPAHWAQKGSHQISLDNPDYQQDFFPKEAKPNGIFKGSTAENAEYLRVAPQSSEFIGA
Sequence of Epidermal growth factor receptor (Homo sapiens), P00533 [L858R,T790M] (P00533 whole entry T790M/L858R, looked up): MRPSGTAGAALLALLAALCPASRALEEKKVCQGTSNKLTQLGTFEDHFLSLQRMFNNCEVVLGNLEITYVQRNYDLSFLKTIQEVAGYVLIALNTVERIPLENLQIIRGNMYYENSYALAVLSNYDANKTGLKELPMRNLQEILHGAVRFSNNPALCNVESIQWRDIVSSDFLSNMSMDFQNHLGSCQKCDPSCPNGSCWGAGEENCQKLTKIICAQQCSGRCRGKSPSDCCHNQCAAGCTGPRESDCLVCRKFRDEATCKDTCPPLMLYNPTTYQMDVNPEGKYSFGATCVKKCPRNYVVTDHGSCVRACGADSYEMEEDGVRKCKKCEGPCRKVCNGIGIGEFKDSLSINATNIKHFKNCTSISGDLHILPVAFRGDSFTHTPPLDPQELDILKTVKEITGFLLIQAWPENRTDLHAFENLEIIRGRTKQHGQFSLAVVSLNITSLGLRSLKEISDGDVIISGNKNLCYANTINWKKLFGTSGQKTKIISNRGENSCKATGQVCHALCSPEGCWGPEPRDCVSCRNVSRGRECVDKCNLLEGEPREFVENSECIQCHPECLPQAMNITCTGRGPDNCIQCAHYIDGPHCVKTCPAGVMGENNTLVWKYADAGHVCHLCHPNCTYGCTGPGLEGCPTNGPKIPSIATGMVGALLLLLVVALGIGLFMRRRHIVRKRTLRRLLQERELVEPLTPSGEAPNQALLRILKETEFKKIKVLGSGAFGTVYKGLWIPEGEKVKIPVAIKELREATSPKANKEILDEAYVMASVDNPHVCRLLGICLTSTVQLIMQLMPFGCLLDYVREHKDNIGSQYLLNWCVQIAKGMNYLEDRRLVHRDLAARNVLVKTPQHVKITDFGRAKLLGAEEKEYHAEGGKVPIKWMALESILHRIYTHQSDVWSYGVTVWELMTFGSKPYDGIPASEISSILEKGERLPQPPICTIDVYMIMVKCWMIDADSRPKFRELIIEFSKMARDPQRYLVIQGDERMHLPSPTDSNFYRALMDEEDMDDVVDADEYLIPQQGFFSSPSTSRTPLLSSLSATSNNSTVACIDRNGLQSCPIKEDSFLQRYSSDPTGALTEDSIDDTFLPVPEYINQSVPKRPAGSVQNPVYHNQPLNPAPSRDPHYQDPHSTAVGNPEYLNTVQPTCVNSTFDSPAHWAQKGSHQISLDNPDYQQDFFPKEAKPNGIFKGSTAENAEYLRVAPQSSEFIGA

As for `COc1cc(N2CCN(C)CC2)ccc1Nc1ncc(Cl)c(Oc2cccc(NC(=O)CCN3CCOCC3)c2)n1`, the pIC50 in data set [1] is 5.58; in [2] it was 6.05; in data set [3], 5.44; in data set [4], less than 5.00; in data set [5], 5.99; in [6] it was 5.41. The pIC50 in [7] is less than 5.00; in data set [8] it was 5.64; in [9], less than 5.00.
For `CCOC(=O)N1CCN(CCC(=O)Nc2cccc(Oc3nc(Nc4ccc(N5CCN(C)CC5)cc4OC)ncc3Cl)c2)CC1`, the pIC50 in data set [1] was 5.28; in data set [2] it was 6.05; in data set [3], 5.43; in data set [4] it was 6.27; in data set [5] it was 5.80; in data set [6], 5.34. Besides, the pIC50 is 5.62 in [7], 5.24 in [8] and 6.16 in [9].
For `COc1cc(N2CCN(C)CC2)ccc1Nc1ncc(Cl)c(Oc2cccc(NC(=O)CCN(C)C)c2)n1`, the pIC50 in [1] was 6.03; in data set [2] it was 6.58; in data set [3], 5.94; in [4], 6.74; in [5] it was 6.81; in data set [6], 6.26. The pIC50 in data set [7] is 6.09; in [8] it was 6.21; in data set [9], 6.20.
Turning to `COc1cc(N2CCN(C)CC2)ccc1Nc1ncc(Cl)c(Oc2cccc(NC(=O)CCN3CCN(CCOc4no[n+]([O-])c4S(=O)(=O)c4ccccc4)CC3)c2)n1`, the outcome in data set [10] was Active. In addition, the pIC50 in data set [1] is 5.08; in data set [2] it was 6.89; in data set [3] it was 5.54; in [4], 6.58; in data set [5], 6.97; in [6], 5.35. Also, the values for the negative logarithm of the IC50 (pIC50) in data set [7], in data set [8] and in [9] were 6.58, 5.47 and 6.70, respectively. The inhibition result in data set [11] and in data set [14] was “inactive” throughout. In addition, the inhibition result in [12] was “Dose-dependent effect”. The inhibition result in data set [13], in data set [15], in data set [16] and in data set [17] was “Active” throughout.
With `C=CC(=O)Nc1cccc(Oc2nc(Nc3ccc(N4CCN(C)CC4)cc3OC)ncc2Cl)c1`, the remaining at 1 h, 50 µM in data set [18] amounted to 12.2%; in data set [19], 73.5%; in [20], 11.3%. The figures for the pIC50 in data set [2] and in data set [5] were 8.10 and 7.34, respectively. The Stability entry is “BLD” in [21] and “BLD” in [23] (buffer, pH 9, 24 h, 50 µM, BLD = below limit of detection). Also, in data set [22], the remaining at 24 h, 50 µM turned out to be 101%.
In the case of `COc1cc2ncnc(Nc3ccc(F)c(Cl)c3)c2cc1OCCCN1CCOCC1`, the outcome in [10] was Active. The inhibition entry in [15] was “inactive”.
As for `CCN(CC)CCC(=O)Nc1cccc(Oc2nc(Nc3ccc(N4CCN(C)CC4)cc3OC)ncc2Cl)c1`, the pIC50 is 6.00 in [1]; 6.60 in data set [2]; 6.21 in [3]; 6.74 in data set [4]; 6.78 in [5]; 6.54 in data set [6]. In addition, the figures for the pIC50 in [7], in data set [8] and in [9] were 6.09, 6.36 and 6.06, respectively.
On to `COc1cc(N2CCN(C)CC2)ccc1Nc1ncc(Cl)c(Oc2cccc(NC(=O)CCN3CCCC3)c2)n1`, for which the pIC50 is 5.92 in data set [1]; 6.68 in data set [2]; 5.95 in data set [3]; 7.06 in [4]; 6.57 in [5]; 6.09 in data set [6]. Also, the values for the pIC50 in data set [7], in [8] and in data set [9] were 6.37, 5.72 and 6.28, respectively.
In the case of `COc1cc(N2CCN(C)CC2)ccc1Nc1ncc(Cl)c(Oc2cccc(NC(=O)CCN3CCN(CCO)CC3)c2)n1`, the remaining at 1 h, 50 µM is 101% in [18], 100% in data set [19] and 101% in data set [20]. Also, the pIC50 is 5.55 in data set [1]; 6.10 in data set [2]; 5.69 in [3]; 5.62 in data set [4]; 6.03 in data set [5]; 6.20 in data set [6]. Also, the pIC50 is 5.23 in [7], 5.78 in data set [8] and 5.62 in data set [9]. The remaining at 24 h, 50 µM amounted to 105% in [24]; 99.5% in data set [22]; 81.4% in data set [23] (buffer solution, pH 9, read-out: Stability).
With `COc1cc(N2CCN(C)CC2)ccc1Nc1ncc(Cl)c(Oc2cccc(NC(=O)CCN3CCCCC3)c2)n1`, the pIC50 in data set [1] is 5.95; in data set [2], 6.47; in data set [3], 6.01; in data set [4], 5.66; in data set [5], 6.75; in data set [6], 6.39. The pIC50 in data set [7] was 5.34; in data set [8] it was 6.44; in data set [9], 5.00.
For `COc1cc(N2CCN(C)CC2)ccc1Nc1ncc(Cl)c(Oc2cccc(NC(=O)CCN3CCN(C)CC3)c2)n1`, the pIC50 was 5.99 in data set [1]; 5.82 in [2]; 5.76 in [3]; 5.33 in [4]; 5.98 in data set [5]; 6.26 in [6]. In addition, the pIC50 in data set [7] is 5.00; in [8], 6.39; in [9] it was 5.13.

These data come from ChEMBL document CHEMBL3232794, “Synthesis and evaluation of 2-anilinopyrimidines bearing 3-aminopropamides as potential epidermal growth factor receptor inhibitors” (Eur J Med Chem, 2014).
